One compound from ChEMBL document CHEMBL4359879, “Synthesis and evaluation of 2-carboxy indole derivatives as potent and selective anti-leukemic agents” (Eur J Med Chem, 2019) can be followed below.

The source made the active and inactive calls. The rule behind the calls is not given here.

The subject of assay [1] is CCRF-CEM. Description: Effect on human CEM cells assessed as increase in p53 protein expression at 300 nM incubated for 15 to 360 mins by Western blot analysis. The class given is functional, cell-based. The method, boiled down:
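RS4;11, CEM and HL60 cells were exposed to 300 nM for 0, 15, 30, 60 and 360 min. Lysates were immunoblotted for β-tubulin and p53, with lamin B1 as loading control. Detection was by chemiluminescence.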

For assay [2], the target named is T1, Tubulin (Homo sapiens) (UniProt P68371+Q9H4B7+P0DPH7+P68366+Q13509+Q71U36+P04350+Q3ZCM7+P07437+P68363+Q9BQE3+Q6PEY2+Q13885+Q9BVA1+Q9BUF5). Description: Induction of microtubule network depolymerization in human HeLa cells assessed as formation of abnormal chromosomal segregation at 500 nM incubated for 18 hrs by DAPI staining based fluorescence microscopic method. The class given is cell-based. The method, boiled down: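 HeLa cells (100,000/mL) cultured overnight on glass-bottom dishes, then exposed to 500 nM or 1 μM, or DMSO, for 18 h. Permeabilized (0.5% Triton X-100) and fixed (3.7% formaldehyde). Stained overnight at 4 °C with anti-β-tubulin, then Alexa Fluor 647 secondary for 1 h at room temperature, and DAPI 1 μg/mL for 10 min. Examined by fluorescence microscopy.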

The test system of assay [3] is HL-60. Description: Effect on human HL60 cells assessed as fold change in USP24 gene expression at 1.085 uM incubated for 6 hrs by microarray-based method. The class given is functional.
Assay [4] has as its system HL-60. As to the kind of experiment: Effect on human HL60 cells assessed as fold change in NCBP2-AS2 gene expression at 1.085 uM incubated for 6 hrs by microarray-based method. The class given is functional. In a few lines:
(§1)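 HL60 cells were treated in triplicate with 1.085 µM or vehicle for 6 h. Total RNA was extracted with on-column DNase treatment and profiled on expression arrays.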

Assay [5] has as its system RS4-11. As to the kind of experiment: Induction of cell cycle arrest in human RS4:11 cells assessed as decrease in accumulation at G1 phase at 300 nM incubated for 18 hrs by BrdU/propidium iodide staining based flow cytometric analysis. The class given is functional. The method, boiled down: (§2)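 RS4;11 cells treated with 300 nM or DMSO vehicle for 18 h, then pulsed with 10 μM BrdU for 1 h. Harvested cells immunostained for BrdU/PI (cell cycle), γH2AX (DNA damage) and PARP (apoptosis). Multicolor flow cytometry gated G1, sub-G2-like, G2/M and sub-G0/G1 populations.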

The subject of assay [6] is HL-60. Description: Effect on human HL60 cells assessed as fold change in IPO13 gene expression at 1.085 uM incubated for 6 hrs by microarray-based method. The class given is functional. The method, boiled down:
as §1

The subject of assay [7] is HL-60. As to the kind of experiment: Effect on human HL60 cells assessed as fold change in GDF10 gene expression at 1.085 uM incubated for 6 hrs by microarray-based method. The class given is functional. The method, boiled down: as §1
Assay [8] deals with HL-60. Description: Effect on human HL60 cells assessed as fold change in HOXB-AS3 gene expression at 1.085 uM incubated for 6 hrs by microarray-based method. The class given is functional. In a few lines:
as §1

In assay [9] the test system is CCRF-CEM. As to the kind of experiment: Induction of apoptosis in human CEM cells at 300 nM incubated for 18 hrs by Annexin V-FITC/propidium iodide staining-based flow cytometric analysis. The class given is functional, cell-based. In a few lines:
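CEM, HL60 or RS4;11 cells (5×10^5) treated with 300 nM or vehicle for 18 h. Stained with FITC-Annexin V in binding buffer for 15 min at 37 °C, then PI (5 μg/mL) for 3 min. Analyzed by flow cytometry.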

For assay [10], the system named is HL-60. Description: Effect on human HL60 cells assessed as fold change in C7orf43 gene expression at 1.085 uM incubated for 6 hrs by microarray-based method. The class given is functional. In a few lines:
as §1

For assay [11], the system named is RS4-11. As to the kind of experiment: Antitumor activity against human RS4:11 cells xenografted in NOD/SCID mouse assessed as increase in survival at 10 mg/kg, ip administrated 5 times per week. The class given is functional, organism-based. In a few lines:
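Ten million RS4;11 cells were injected into the tail vein of unconditioned NOD/SCID mice. Engraftment was tracked by flow cytometry of human versus mouse CD45 in ficoll-isolated blood. When human CD45+ cells reached ≥1.5% in half of the mice, animals were randomized (n=5 per group) to vehicle (1% PVP, 4% DMSO, 95% PBS) or 10 mg/kg ip, 5x per week until death. Groups were compared by Kaplan-Meier curves and log-rank test.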

In assay [12] the test system is RS4-11. Description: Antiproliferative activity against human RS4:11 cells incubated for 48 hrs by MTT assay. Conditions: RS4-11, 48 h. The class given is functional, cell-based. In a few lines: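 Cells grown in RPMI-1640 with 10% FBS, penicillin/streptomycin, 37 °C, 5% CO2. After 48 h of exposure to a dilution series, MTT was added (0.5 mg/ml final) for 4 h. Formazan was dissolved overnight in acidic SDS (10% SDS, 0.01 mol/L HCl) and absorbance read at 570 and 620 nm. Survival was expressed relative to controls, and EC50 was fitted from dose-response curves.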

Assay [13] deals with HL-60. As to the kind of experiment: Induction of cell cycle arrest in human HL60 cells assessed as accumulation of cells at sub G0/G1 phase at EC50 incubated for 12 hrs by PI staining based flow cytometric analysis (reference value: 1.67%). The class given is functional.
In assay [14] the target is T1, Tubulin (Homo sapiens). Description: Inhibition of tubulin polymerization in human CEM cells at 300 nM by Western blot analysis. The class given is cell-based. Conditions: TDE = time-dependent effect. In a few lines:
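Leukemia cells (RS4;11, CEM, HL60) treated with 300 nM for 0, 15, 30, 60 and 360 min. Western blotting for β-tubulin and p53, with lamin B1 as loading control and chemiluminescent detection.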

In assay [15] the test system is HL-60. Description: Effect on human HL60 cells assessed as fold change in PPP1R1A gene expression at 1.085 uM incubated for 6 hrs by microarray-based method. The class given is functional. In a few lines: as §1
The subject of assay [16] is HL-60. Description: Effect on human HL60 cells assessed as fold change in MOB2 gene expression at 1.085 uM incubated for 6 hrs by microarray-based method. The class given is functional. The method, boiled down: as §1
In assay [17] the test system is HL-60. Description: Induction of cell cycle arrest in human HL60 cells assessed as accumulation of cells at G2/M phase at EC50 incubated for 18 hrs by PI staining based flow cytometric analysis (reference value: 23.0%). The class given is functional.
Assay [18] concerns HL-60. Description: Effect on human HL60 cells assessed as fold change in ANKRD36 gene expression at 1.085 uM incubated for 6 hrs by microarray-based method. The class given is functional. The method, boiled down: as §1
The test system of assay [19] is RS4-11. As to the kind of experiment: Induction of DNA damage in human RS4:11 cells assessed as accumulation of cells at G1 phase at 300 nM incubated for 18 hrs in presence of H2AX antibody by immunofluorescent staining based flow cytometric analysis relative to control. The class given is functional. In a few lines: as §2
For assay [20], the system named is HL-60. As to the kind of experiment: Effect on human HL60 cells assessed as fold change in SGOL1 gene expression at 1.085 uM incubated for 6 hrs by microarray-based method. The class given is functional. In a few lines:
as §1

Assay [21] concerns HL-60. As to the kind of experiment: Induction of cell cycle arrest in human HL60 cells assessed as accumulation of cells at G2/M phase at EC50 incubated for 12 hrs by PI staining based flow cytometric analysis (reference value: 23.0%). The class given is functional.
The test system of assay [22] is HL-60. As to the kind of experiment: Induction of differentiation in human HL60 cells assessed as increase in CD11b positive cells incubated for 48 hrs by 7-AAD staining-based flow cytometric analysis. The class given is functional, cell-based. The method, boiled down:
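Vitamin D3 at 100 nM and ATRA at 2 μM served as positive controls. Stained with APC anti-CD11b and PE anti-CD14 for 30 min at 4 °C, then 7-AAD.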

For assay [23], the system named is RS4-11. As to the kind of experiment: Induction of apoptosis in human RS4:11 cells assessed as accumulation of cells at G1 phase at 300 nM incubated for 18 hrs in presence of PARP antibody by immunofluorescent staining based flow cytometric analysis relative to control. The class given is functional. In a few lines:
as §2

For `COC(=O)c1[nH]c2cc(OC)ccc2c1-c1ccc(C(F)(F)F)cc1`, the outcome in assay [1], in assay [2], in assay [5], in assay [9] and in assay [11] was Active. For the same compound, the “fold change (FC)” value in assay [3] is recorded as 1.74; in assay [4], -1.58; in [6], 1.8; in assay [7], -1.56; in assay [8], -1.54; in assay [10], -1.72. For the same compound, the “fold change (FC)” value in assay [15] is on record as -1.7; in assay [16], -1.79; in assay [18] it was 1.54; in assay [20] it was 1.52. In [12], this compound had a concentration for a half-maximal effect (EC50) of 300 nM. The Activity was 12.1% in assay [13]; 56.3% in assay [17]; 6.9% in [19]; 48% in [21]; “Dose-dependent effect” in assay [22]; 7% in assay [23]. In assay [14], the inhibition entry is “Tde”.
